Reference: ChEMBL document CHEMBL3120107, “Cytotoxic cardiac glycosides and coumarins from Antiaris toxicaria” (2014)
≈ marks a conversion by molar mass, not a printed value.

Legend:
[1] = Cytotoxicity against human U87MG cells assessed as growth inhibition after 72 hrs by SRB assay; assay type: functional, U-87MG ATCC; settings: for EC50: Homo sapiens, U-87 MG, 72 h, read-out: ED50 (the source's name)
In short: (§1)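 Sulforhodamine B assay run by NCI-validated procedure. Cells grown at 37 °C under humidified 5% CO2 in RPMI-1640 with 25 mM HEPES, […] (w/v) sodium bicarbonate, 10% (v/v) FBS and 100 μg/mL kanamycin. Compounds came from DMSO stocks, with final DMSO ≤ 1% (v/v). Continuous exposure for 72 h. ED50 (μg/mL, 50% cell-number reduction) interpolated from dose-response data. Triplicate tests. Doxorubicin served as positive control.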

[2] = Cytotoxicity against human KBVIN cells assessed as growth inhibition after 72 hrs by SRB assay; assay type: functional; settings: for EC50: Homo sapiens, KBVIN, 72 h, read-out: ED50 (the source's name); in short: as §1
[3] = Cytotoxicity against human […] cells assessed as growth inhibition after 72 hrs by SRB assay; assay type: functional; settings: for EC50: Homo sapiens, HCT9, 72 h, read-out: ED50 (the source's name); in short: as §1
[4] = system: 1A9; experiment: Cytotoxicity against human 1A9 cells assessed as growth inhibition after 72 hrs by SRB assay; assay type: functional; settings: for EC50: Homo sapiens, 1A9, 72 h, read-out: ED50 (the source's name); in short: as §1
[5] = system: SK-MEL-2; experiment: Cytotoxicity against human SK-MEL-2 cells assessed as growth inhibition after 72 hrs by SRB assay; assay type: functional; settings: for EC50: Homo sapiens, SK-MEL-2, 72 h, read-out: ED50 (the source's name); in short: as §1
[6] = system: A549; experiment: Cytotoxicity against human A549 cells assessed as growth inhibition after 72 hrs by SRB assay; assay type: functional; settings: for EC50: Homo sapiens, A549, 72 h, read-out: ED50 (the source's name); in short: as §1
[7] = system: MCF7; experiment: Cytotoxicity against human MCF7 cells assessed as growth inhibition after 72 hrs by SRB assay; assay type: functional; settings: for EC50: Homo sapiens, MCF7, 72 h, read-out: ED50 (the source's name); in short: as §1
[8] = system: PC-3; experiment: Cytotoxicity against human PC3 cells assessed as growth inhibition after 72 hrs by SRB assay; assay type: functional; settings: for EC50: Homo sapiens, PC-3, 72 h, read-out: ED50 (the source's name); in short: as §1
[9] = system: KB; experiment: Cytotoxicity against human KB cells assessed as growth inhibition after 72 hrs by SRB assay; assay type: functional; settings: for EC50: Homo sapiens, KB, 72 h, read-out: ED50 (the source's name); in short: as §1
[10] = system: CAKI-1; experiment: Cytotoxicity against human CAKI-1 cells assessed as growth inhibition after 72 hrs by SRB assay; assay type: functional; settings: for EC50: Homo sapiens, CAKI-1, 72 h, read-out: ED50 (the source's name); in short: as §1

| SMILES | EC50 [1] | EC50 [2] | EC50 [3] | EC50 [4] | EC50 [5] | EC50 [6] | EC50 [7] | EC50 [8] | EC50 [9] | EC50 [10] | ED50 [1] | ED50 [2] | ED50 [3] | ED50 [4] | ED50 [5] | ED50 [6] | ED50 [7] | ED50 [8] | ED50 [9] | ED50 [10] |
| --- | --- | --- | --- | --- | --- | --- | --- | --- | --- | --- | --- | --- | --- | --- | --- | --- | --- | --- | --- | --- |
| C[C@H]1O[C@H](O[C@H]2CC[C@]3(C=O)[C@H]4C[C@@H](O)[C@]5(C)[C@@H](C6=CC(=O)OC6)CC[C@]5(O)[C@@H]4CC[C@]3(O)C2)[C@H](O)[C@H](O)[C@H]1O | 0.017 µg/mL (≈ 0.03 µM) | 0.15 µg/mL (≈ 0.265 µM) | 0.15 µg/mL (≈ 0.265 µM) | 0.058 µg/mL (≈ 0.102 µM) | 0.13 µg/mL (≈ 0.229 µM) | 0.059 µg/mL (≈ 0.104 µM) | 0.1 µg/mL (≈ 0.176 µM) | 0.0044 µg/mL (≈ 0.00777 µM) | 0.14 µg/mL (≈ 0.247 µM) | 0.072 µg/mL (≈ 0.127 µM) | – | – | – | – | – | – | – | – | – | – |
| C[C@@H]1O[C@H](O[C@H]2CC[C@]3(C=O)[C@H]4C[C@@H](O)[C@]5(C)[C@@H](C6=CC(=O)OC6)CC[C@]5(O)[C@@H]4CC[C@]3(O)C2)[C@H](O)[C@H](O)[C@H]1O | 0.071 µg/mL (≈ 0.125 µM) | 0.061 µg/mL (≈ 0.108 µM) | 0.066 µg/mL (≈ 0.116 µM) | 0.014 µg/mL (≈ 0.0247 µM) | 0.065 µg/mL (≈ 0.115 µM) | 0.013 µg/mL (≈ 0.0229 µM) | 0.018 µg/mL (≈ 0.0318 µM) | 0.05 µg/mL (≈ 0.0882 µM) | 0.067 µg/mL (≈ 0.118 µM) | 0.015 µg/mL (≈ 0.0265 µM) | – | – | – | – | – | – | – | – | – | – |
| CC1(C)Oc2ccc3ccc(=O)oc3c2[C@@H](O[C@@H]2O[C@H](CO)[C@@H](O)[C@H](O)[C@H]2O)[C@@H]1O | 7.4 µg/mL (≈ 17.4 µM) | 4.1 µg/mL (≈ 9.66 µM) | – | – | – | 1.2 µg/mL (≈ 2.83 µM) | 3.1 µg/mL (≈ 7.3 µM) | – | 5.8 µg/mL (≈ 13.7 µM) | – | – | – | – | – | – | – | – | – | – | – |
| C[C@H]1O[C@@H](O[C@H]2CC[C@]3(C=O)[C@H]4CC[C@]5(C)[C@@H](C6=CC(=O)OC6)CC[C@]5(O)[C@@H]4CC[C@]3(O)C2)[C@H](O)[C@H](O)[C@H]1O[C@@H]1O[C@H](CO)[C@@H](O)[C@H](O)[C@H]1O | 1.9 µg/mL (≈ 2.67 µM) | 1.7 µg/mL (≈ 2.39 µM) | 0.94 µg/mL (≈ 1.32 µM) | 0.53 µg/mL (≈ 0.744 µM) | 0.16 µg/mL (≈ 0.224 µM) | 0.12 µg/mL (≈ 0.168 µM) | 0.58 µg/mL (≈ 0.814 µM) | 0.6 µg/mL (≈ 0.842 µM) | 1.5 µg/mL (≈ 2.1 µM) | 0.51 µg/mL (≈ 0.716 µM) | – | – | – | – | – | – | – | – | – | – |
| C[C@]12CC[C@H]3[C@@H](CC[C@@H]4C[C@@H](O)CC[C@@]43CO)[C@@]1(O)CC[C@@H]2C1=CC(=O)OC1 | 0.5 µg/mL (≈ 1.28 µM) | 0.5 µg/mL (≈ 1.28 µM) | 0.46 µg/mL (≈ 1.18 µM) | 12 µg/mL (≈ 30.7 µM) | 0.7 µg/mL (≈ 1.79 µM) | 0.05 µg/mL (≈ 0.128 µM) | 0.21 µg/mL (≈ 0.538 µM) | 0.15 µg/mL (≈ 0.384 µM) | 0.45 µg/mL (≈ 1.15 µM) | 0.11 µg/mL (≈ 0.282 µM) | – | – | – | – | – | – | – | – | – | – |
| CO[C@H]1[C@@H](O[C@H]2CC[C@]3(C=O)[C@H]4CC[C@]5(C)[C@@H](C6=CC(=O)OC6)CC[C@]5(O)[C@@H]4CC[C@]3(O)C2)O[C@H](C)[C@@H](O)[C@H]1O (stereo in doubt; 21) [STROPHATHOJAVOSIDE] | – | – | – | – | – | – | – | – | – | – | 0.078 µg/mL (≈ 0.138 µM) | 0.051 µg/mL (≈ 0.0903 µM) | 0.067 µg/mL (≈ 0.119 µM) | 0.013 µg/mL (≈ 0.023 µM) | 0.064 µg/mL (≈ 0.113 µM) | 0.016 µg/mL (≈ 0.0283 µM) | 0.042 µg/mL (≈ 0.0744 µM) | 0.052 µg/mL (≈ 0.0921 µM) | 0.066 µg/mL (≈ 0.117 µM) | 0.014 µg/mL (≈ 0.0248 µM) |
| CO[C@H]1[C@@H](O[C@H]2CC[C@]3(C=O)[C@H]4CC[C@]5(C)[C@@H](C6=CC(=O)OC6)CC[C@]5(O)[C@@H]4CC[C@]3(O)C2)O[C@H](C)[C@@H](O)[C@H]1O (stereo in doubt; 23) [STROPHATHOJAVOSIDE] | 0.043 µg/mL (≈ 0.0762 µM) | 0.05 µg/mL (≈ 0.0885 µM) | 0.085 µg/mL (≈ 0.151 µM) | 0.013 µg/mL (≈ 0.023 µM) | 0.063 µg/mL (≈ 0.112 µM) | 0.015 µg/mL (≈ 0.0266 µM) | 0.024 µg/mL (≈ 0.0425 µM) | 0.063 µg/mL (≈ 0.112 µM) | 0.081 µg/mL (≈ 0.143 µM) | 0.014 µg/mL (≈ 0.0248 µM) | – | – | – | – | – | – | – | – | – | – |
| C[C@@H]1O[C@H](O[C@H]2CC[C@]3(C(=O)O)[C@H]4C[C@@H](O)[C@]5(C)[C@@H](C6=CC(=O)OC6)CC[C@]5(O)[C@@H]4CC[C@]3(O)C2)[C@H](O)[C@H](O)[C@H]1O [ANTIAROSIDE G] | – | – | – | – | – | 5.3 µg/mL (≈ 9.1 µM) | 17.5 µg/mL (≈ 30 µM) | – | – | – | – | – | – | – | – | – | – | – | – | – |
| C[C@]12CC[C@H](O)C[C@@]1(O)CC[C@@H]1[C@@H]2CC[C@]2(C)[C@@H]([C@]3(O)COC(=O)C3)CC[C@]12O [ANTIAROTOXININ A] | – | – | – | – | – | 4.3 µg/mL (≈ 10.5 µM) | 15 µg/mL (≈ 36.7 µM) | – | – | – | – | – | – | – | – | – | – | – | – | – |
